Data taken from paper PMC7004521 (Cancer Science, 2019).

Experiment: Adverse events suspected to be study drug related, phase 1 study
Assay type: in vivo, human
Procedure, shortened: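 Adult patients with advanced solid tumours and confirmed MET dysregulation took oral capsules twice daily from 100 up to 600 mg in escalation, or 400 mg bid tablets, in 28-day cycles. Expansion was 600 mg bid capsules, with a switch to 400 mg bid tablets allowed. Patients were included if they had ≥1 dose and ≥1 valid post-baseline safety assessment. Events were graded by CTCAE v4.0.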

[1] = drug-related, all escalation N=38
[2] = drug-related, all expansions RP2D N=38
[3] = drug-related, escalation 400 mg bid tablet n=5
[4] = drug-related, escalation 450 mg bid n=9
[5] = drug-related, escalation 600 mg bid n=8

CNC(=O)c1ccc(-c2cnc3ncc(Cc4ccc5ncccc5c4)n3n2)cc1F [capmatinib]
8 (21) n (%): Peripheral edema, all grades [1]
4 (11) n (%): Blood bilirubin increased, all grades [1] | AST increased, all grades [2] | Decreased appetite, all grades [2]
11 (29) n (%): Decreased appetite, all grades [1] | Vomiting, all grades [1] | Nausea, all grades [2]
9 (24) n (%): Fatigue, all grades [2]
10 (26) n (%): Fatigue, all grades [1] | Peripheral edema, all grades [2]
4 (44) n (%): Nausea, all grades [4]
2 (5) n (%): ALT increased, grade 3/4 [1] | Amylase increased, all grades [1] | Blood creatinine increased, all grades [1] | Headache, all grades [1] | Hypophagia, all grades [1] | Hypophagia, grade 3/4 [1] | Myalgia, all grades [1] | Odynophagia, all grades [1] | Pyrexia, all grades [1] | Stomatitis, all grades [1] | Total protein decreased, all grades [1] | Upper abdominal pain, all grades [1] | ALT increased, all grades [2] | ALT increased, grade 3/4 [2] | Asthenia, all grades [2] | Blood creatinine increased, all grades [2] | Dizziness, all grades [2] | Dyspepsia, all grades [2] | Lipase increased, grade 3/4 [2] | Localized edema, all grades [2] | Maculo‐papular rash, all grades [2] | Myalgia, all grades [2] | Thrombocytopenia, all grades [2]
3 (38) n (%): Decreased appetite, all grades [5] | Fatigue, all grades [5]
1 (20) n (%): ALT increased, all grades [3] | AST increased, all grades [3] | Asthenia, all grades [3] | Constipation, all grades [3] | Diarrhea, all grades [3] | Dizziness, all grades [3] | Fatigue, all grades [3] | Odynophagia, all grades [3] | Stomatitis, all grades [3] | Upper abdominal pain, all grades [3] | Vomiting, all grades [3]
5 (13) n (%): AST increased, all grades [1] | Diarrhea, all grades [1]
3 (8) n (%): ALT increased, all grades [1] | Constipation, all grades [1] | Fatigue, grade 3/4 [1] | Lipase increased, all grades [2]
well tolerated: tolerability (across all explored doses)
3 (33) n (%): Decreased appetite, all grades [4] | Fatigue, all grades [4] | Vomiting, all grades [4]
2 (22) n (%): Peripheral edema, all grades [4]
1 (11) n (%): ALT increased, all grades [4] | ALT increased, grade 3/4 [4] | AST increased, all grades [4] | AST increased, grade 3/4 [4] | Asthenia, all grades [4] | Fatigue, grade 3/4 [4] | Headache, all grades [4] | Maculo‐papular rash, all grades [4] | Pyrexia, all grades [4]
12 (32) n (%): Nausea, all grades [1]
0 n (%): Asthenia, grade 3/4 [1] | Blood creatinine increased, grade 3/4 [1] | Constipation, grade 3/4 [1] | Diarrhea, grade 3/4 [1] | Dizziness, grade 3/4 [1] | Dyspepsia, grade 3/4 [1] | Headache, grade 3/4 [1] | Maculo‐papular rash, grade 3/4 [1] | Myalgia, grade 3/4 [1] | Nausea, grade 3/4 [1] | Odynophagia, grade 3/4 [1] | Pyrexia, grade 3/4 [1] | Stomatitis, grade 3/4 [1] | Thrombocytopenia, grade 3/4 [1] | Total protein decreased, grade 3/4 [1] | Upper abdominal pain, grade 3/4 [1] | Vomiting, grade 3/4 [1] | Amylase increased, all grades [2] | Amylase increased, grade 3/4 [2] | Asthenia, grade 3/4 [2] | Blood bilirubin increased, all grades [2] | Blood bilirubin increased, grade 3/4 [2] | Constipation, grade 3/4 [2] | Decreased appetite, grade 3/4 [2] | Diarrhea, grade 3/4 [2] | Dizziness, grade 3/4 [2] | Dyspepsia, grade 3/4 [2] | Headache, grade 3/4 [2] | Hypoalbuminemia, grade 3/4 [2] | Localized edema, grade 3/4 [2] | Maculo‐papular rash, grade 3/4 [2] | Myalgia, grade 3/4 [2] | Odynophagia, all grades [2] | Odynophagia, grade 3/4 [2] | Peripheral edema, grade 3/4 [2] | Pyrexia, all grades [2] | Pyrexia, grade 3/4 [2] | Stomatitis, grade 3/4 [2] | Total protein decreased, all grades [2] | Total protein decreased, grade 3/4 [2] | Upper abdominal pain, all grades [2] | Upper abdominal pain, grade 3/4 [2] | ALT increased, grade 3/4 [3] | Amylase increased, all grades [3] | Amylase increased, grade 3/4 [3] | Asthenia, grade 3/4 [3] | Blood bilirubin increased, all grades [3] | Blood bilirubin increased, grade 3/4 [3] | Blood creatinine increased, all grades [3] | Blood creatinine increased, grade 3/4 [3] | Constipation, grade 3/4 [3] | Decreased appetite, all grades [3] | Decreased appetite, grade 3/4 [3] | Diarrhea, grade 3/4 [3] | Dizziness, grade 3/4 [3] | Dyspepsia, all grades [3] | Dyspepsia, grade 3/4 [3] | Fatigue, grade 3/4 [3] | Headache, all grades [3] | Headache, grade 3/4 [3] | Hypoalbuminemia, grade 3/4 [3] | Hypophagia, all grades [3] | Hypophagia, grade 3/4 [3] | Lipase increased, all grades [3] | Lipase increased, grade 3/4 [3] | Maculo‐papular rash, all grades [3] | Maculo‐papular rash, grade 3/4 [3] | Myalgia, all grades [3] | Myalgia, grade 3/4 [3] | Nausea, grade 3/4 [3] | Odynophagia, grade 3/4 [3] | Peripheral edema, grade 3/4 [3] | Pyrexia, all grades [3] | Pyrexia, grade 3/4 [3] | Stomatitis, grade 3/4 [3] | Thrombocytopenia, all grades [3] | Thrombocytopenia, grade 3/4 [3] | Total protein decreased, all grades [3] | Total protein decreased, grade 3/4 [3] | Upper abdominal pain, grade 3/4 [3] | Vomiting, grade 3/4 [3] | Amylase increased, all grades [4] | Amylase increased, grade 3/4 [4] | Asthenia, grade 3/4 [4] | Blood bilirubin increased, all grades [4] | Blood bilirubin increased, grade 3/4 [4] | Blood creatinine increased, all grades [4] | Blood creatinine increased, grade 3/4 [4] | Constipation, all grades [4] | Constipation, grade 3/4 [4] | Decreased appetite, grade 3/4 [4] | Diarrhea, all grades [4] | Diarrhea, grade 3/4 [4] | Dizziness, all grades [4] | Dizziness, grade 3/4 [4] | Dyspepsia, all grades [4] | Dyspepsia, grade 3/4 [4] | Headache, grade 3/4 [4] | Hypoalbuminemia, all grades [4] | Hypoalbuminemia, grade 3/4 [4] | Hypophagia, all grades [4] | Hypophagia, grade 3/4 [4] | Lipase increased, all grades [4] | Lipase increased, grade 3/4 [4] | Maculo‐papular rash, grade 3/4 [4] | Myalgia, all grades [4] | Myalgia, grade 3/4 [4] | Nausea, grade 3/4 [4] | Odynophagia, all grades [4] | Odynophagia, grade 3/4 [4] | Peripheral edema, grade 3/4 [4] | Pyrexia, grade 3/4 [4] | Stomatitis, all grades [4] | Stomatitis, grade 3/4 [4] | Thrombocytopenia, all grades [4] | Thrombocytopenia, grade 3/4 [4] | Total protein decreased, all grades [4] | Total protein decreased, grade 3/4 [4] | Upper abdominal pain, all grades [4] | Upper abdominal pain, grade 3/4 [4] | Vomiting, grade 3/4 [4] | Amylase increased, all grades [5] | Amylase increased, grade 3/4 [5] | Asthenia, all grades [5] | Asthenia, grade 3/4 [5] | Blood bilirubin increased, grade 3/4 [5] | Blood creatinine increased, all grades [5] | Blood creatinine increased, grade 3/4 [5] | Constipation, all grades [5] | Constipation, grade 3/4 [5] | Decreased appetite, grade 3/4 [5] | Diarrhea, grade 3/4 [5] | Dizziness, all grades [5] | Dizziness, grade 3/4 [5] | Dyspepsia, grade 3/4 [5] | Fatigue, grade 3/4 [5] | Headache, all grades [5] | Headache, grade 3/4 [5]
1 (13) n (%): ALT increased, all grades [5] | ALT increased, grade 3/4 [5] | Blood bilirubin increased, all grades [5] | Dyspepsia, all grades [5] | Hypoalbuminemia, all grades [5]
2 (40) n (%): Hypoalbuminemia, all grades [3] | Nausea, all grades [3] | Peripheral edema, all grades [3]
6 (16) n (%): Asthenia, all grades [1] | Hypoalbuminemia, all grades [1]
2 (25) n (%): AST increased, all grades [5] | Diarrhea, all grades [5]
7 (18) n (%): Diarrhea, all grades [2] | Vomiting, all grades [2]
1 (3) n (%): AST increased, grade 3/4 [1] | Amylase increased, grade 3/4 [1] | Blood bilirubin increased, grade 3/4 [1] | Dizziness, all grades [1] | Dyspepsia, all grades [1] | Hypoalbuminemia, grade 3/4 [1] | Lipase increased, all grades [1] | Lipase increased, grade 3/4 [1] | Maculo‐papular rash, all grades [1] | Peripheral edema, grade 3/4 [1] | Thrombocytopenia, all grades [1] | Blood creatinine increased, grade 3/4 [2] | Constipation, all grades [2] | Fatigue, grade 3/4 [2] | Headache, all grades [2] | Hypoalbuminemia, all grades [2] | Nausea, grade 3/4 [2] | Stomatitis, all grades [2] | Thrombocytopenia, grade 3/4 [2] | Vomiting, grade 3/4 [2]
